The test system of data set [1] is Mus musculus. Description: Concentration of 9-[4-Hydroxy-3-(hydroxymethyl)but-1-yl)guanine in blood of mice after 1 hour upon oral administration. Type of data set: functional, organism-based. The method, boiled down:
(§1)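 Female Balb/c mice (20 g), food withheld 18 h, got one oral gavage dose of 0.2 mmol/kg in 0.1 mL 1% (carboxymethyl)cellulose. Blood was drawn by heparinized cardiac puncture at 0.25, 1 and 3 h, with three mice pooled per time point. It was treated with an equal volume of 16% TCA, centrifuged and NaHCO3-neutralized. The guanine analyte was measured by C18 HPLC at 254 nm in duplicate.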

In data set [2] the test system is Mus musculus. Description: Concentration of 9-[4-Hydroxy-3-(hydroxymethyl)but-1-yl)guanine in blood of mice after 3 hours upon oral administration. Type of data set: functional, organism-based. The gist of the method:
as §1

In data set [3] the test system is Mus musculus. Briefly: Concentration of 2-Amino-9-(4-hydroxy-3-hydroxymethyl)but-1-yl)purine in blood of mice after 0.25 hours upon oral administration. Type of data set: functional, organism-based. The gist of the method:
(§2)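 Single oral gavage dose of 0.2 mmol/kg in 0.1 mL 1% (carboxymethyl)cellulose to female Balb/c mice (20 g), fasted 18 h. Heparinized cardiac-puncture blood was taken at 0.25, 1 and 3 h, pooled equally from three mice per time point, and deproteinized with an equal volume of 16% TCA. Supernatant was neutralized with NaHCO3 and run on C18 HPLC in duplicate in 5 mM KH2PO4. The 2-aminopurine was read at 310 nm; detection limit 1 μM.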

In data set [4] the test system is Mus musculus. Description: Concentration of 2-Amino-9-(4-hydroxy-3-hydroxymethyl)but-1-yl)purine in blood of mice after 3 hours upon oral administration. Type of data set: functional, organism-based. The gist of the method:
as §2

Data set [5] has as its system Mus musculus. Briefly: Concentration of 9-[4-Hydroxy-3-(hydroxymethyl)but-1-yl)guanine in blood of mice after 0.25 hours upon oral administration. Type of data set: functional, organism-based. The gist of the method:
as §1

Data set [6] deals with Mus musculus. Description: Concentration of 2-Amino-9-(4-hydroxy-3-hydroxymethyl)but-1-yl)purine in blood of mice after 1 hour upon oral administration. Type of data set: functional, organism-based. The method, boiled down: as §2
The nature of data set [7]: Aqueous solubility at 25 degrees Centigrade. Type of data set: physicochemical. The following applies: water; read-out: S.
Data set [8] can be described thus: Solubility in water. Type of data set: physicochemical. The note with it: read-out: S.
The subject of data set [9] is Mus musculus. Description: Concentration of 2-Amino-9-(4-hydroxy-3-hydroxymethyl)but-1-yl)purine in blood of mice after 1 hours upon oral administration. Type of data set: functional, organism-based. The gist of the method: as §2
The test system of data set [10] is Mus musculus. Description: Concentration of 9-[4-Hydroxy-3-(hydroxymethyl)but-1-yl)guanine in blood of mice after 3 hour upon oral administration. Type of data set: functional, organism-based. The method, boiled down:
as §1

Data on 20 molecules can be found in ChEMBL document CHEMBL1124547, “Prodrugs of the selective antiherpesvirus agent 9-[4-hydroxy-3-(hydroxymethyl)but-1-yl]guanine (BRL 39123) with improved gastrointestinal absorption properties” (J Med Chem, 1989).

Values after ≈ are worked out from the molar mass of the structure shown. Bounds are passed on as bounds.

For the molecule `CCCCOc1nc(N)nc2c1ncn2CCC(CO)CO`, the Concentration is 5.2 µM with Mus musculus [1]; below 0.5 µM in the data set with Mus musculus [2]; 19 µM in the data set with Mus musculus [3]; 1 µM with Mus musculus [4]; 5.7 µM with Mus musculus [5]; 11 µM in the data set on Mus musculus [6].
As for `CC(=O)OCC(CCn1cnc2cnc(N)nc21)COC(C)=O` [FAMCICLOVIR], the Concentration was 17 µM in the data set with Mus musculus [1]; 1.1 µM with Mus musculus [2]; 69 µM in the data set with Mus musculus [3]; below 1 µM with Mus musculus [4]; 74 µM with Mus musculus [5]; 3 µM in the data set on Mus musculus [6]. For the same molecule, the results for the solubility in data set [7] and in data set [8] were above 300 mg/mL and 20 mg/mL (≈ 62.2 mM), respectively.
With `Nc1nc2c(ncn2CCC(CO)CO)c(=O)[nH]1` [PENCICLOVIR], the solubility in data set [7] worked out at 3 mg/mL (≈ 11.8 mM).
Turning to `COC(=O)OCC(CO)CCn1cnc2cnc(N)nc21` (stereo unspecified), the Concentration is 22 µM in the data set on Mus musculus [1]; 2.6 µM with Mus musculus [2]; 55 µM in the data set on Mus musculus [3]; below 1 µM with Mus musculus [4]; 54 µM in the data set on Mus musculus [5]; 4 µM with Mus musculus [6].
With `CC(C)Oc1nc(N)nc2c1ncn2CCC(CO)CO`, the Concentration with Mus musculus [1] is 3.8 µM; in the data set on Mus musculus [2], below 0.5 µM; with Mus musculus [3], 43 µM; with Mus musculus [4], 1 µM; with Mus musculus [5], 9.2 µM; with Mus musculus [6] it was 12 µM.
For `Nc1nc(OCc2ccccc2)c2ncn(CCC(CO)CO)c2n1`, the Concentration was 2.1 µM in the data set with Mus musculus [1]; 0.5 µM in the data set with Mus musculus [2]; 3 µM with Mus musculus [3]; below 1 µM with Mus musculus [4]; 1.8 µM in the data set on Mus musculus [5]; 2 µM with Mus musculus [6].
Consider `Nc1ncc2ncn(CCC3COP(=O)(O)OC3)c2n1` (stereo unspecified), for which the Concentration in the data set with Mus musculus [1] is 1 µM; with Mus musculus [2], 2.6 µM; with Mus musculus [3] it was below 1 µM; in the data set with Mus musculus [4] it was below 1 µM; in the data set on Mus musculus [5], 1 µM; with Mus musculus [6], below 1 µM.
With `Nc1ncc2ncn(CCC(CO)CO)c2n1` [6-DEOXY PENCICLOVIR], the Concentration with Mus musculus [1] was determined as 13 µM; in the data set on Mus musculus [2] it was 3.2 µM; in the data set on Mus musculus [3] it was 8 µM; in the data set with Mus musculus [4] it was 1 µM; in the data set with Mus musculus [5], 16 µM; with Mus musculus [6] it was 4 µM. Besides, in [7], the solubility amounted to 120 mg/mL (≈ 506 mM).
In the case of `Nc1nc(O)c2ncn(CCC(CO)CO)c2n1`, the Concentration in the data set on Mus musculus [1] came out at 4 µM; with Mus musculus [2], 1.1 µM; in the data set with Mus musculus [5], 4.9 µM.
With `COc1nc(N)nc2c1ncn2CCC(CO)CO`, the Concentration is 0.9 µM with Mus musculus [1]; below 0.5 µM in the data set with Mus musculus [2]; 8 µM in the data set with Mus musculus [3]; 2 µM in the data set with Mus musculus [4]; 0.6 µM in the data set on Mus musculus [5]; 7 µM in the data set with Mus musculus [6].
Consider `Nc1nc(Oc2ccccc2)c2ncn(CCC(CO)CO)c2n1`, for which the Concentration with Mus musculus [1] was below 0.5 µM; in the data set on Mus musculus [2], below 0.5 µM; in the data set with Mus musculus [3] it was 8 µM; with Mus musculus [4], below 1 µM; in the data set with Mus musculus [5] it was below 0.5 µM; with Mus musculus [6] it was 7 µM.
On to `CC(=O)OCC(CO)CCn1cnc2cnc(N)nc21` (stereo unspecified), for which the Concentration was 20 µM with Mus musculus [1]; 1.2 µM with Mus musculus [2]; 38 µM with Mus musculus [3]; below 1 µM in the data set on Mus musculus [4]; 51 µM in the data set with Mus musculus [5]; 3 µM in the data set with Mus musculus [6].
For `CCOc1nc(N)nc2c1ncn2CCC(CO)CO`, the Concentration with Mus musculus [1] was 8 µM; with Mus musculus [2], 0.9 µM; in the data set with Mus musculus [3], 25 µM; in the data set with Mus musculus [4] it was below 1 µM; in the data set on Mus musculus [5] it was 6.8 µM; in the data set with Mus musculus [6], 11 µM.
`CCC(=O)OCC(CCn1cnc2cnc(N)nc21)COC(=O)CC`: the Concentration with Mus musculus [1] is 26 µM; in the data set on Mus musculus [2], 2.1 µM; in the data set on Mus musculus [3] it was 92 µM; in the data set on Mus musculus [4], below 1 µM; in the data set with Mus musculus [5] it was 79 µM; in the data set with Mus musculus [6], 9 µM. The solubility in data set [7] worked out at 19 mg/mL (≈ 54.4 mM).
Consider `CC1(C)OCC(CCn2cnc3cnc(N)nc32)CO1`, for which the Concentration was determined as 11 µM with Mus musculus [1]; 4 µM in the data set on Mus musculus [9]; 3.2 µM in the data set with Mus musculus [2]; 33 µM in the data set on Mus musculus [3]; 1 µM with Mus musculus [4]; 33 µM with Mus musculus [5].
With `Nc1ncc2ncn(CCC(CO)COC(=O)c3ccccc3)c2n1` (stereo unspecified), the Concentration in the data set on Mus musculus [1] was 26 µM; in the data set on Mus musculus [2] it was 1.1 µM; with Mus musculus [3], 71 µM; with Mus musculus [4], below 1 µM; in the data set with Mus musculus [5] it was 63 µM; with Mus musculus [6], 8 µM.
For `CC(=O)OCC(CCn1cnc2c(O)nc(N)nc21)COC(C)=O`, the solubility in [7] came to 6.7 mg/mL (≈ 19.9 mM).
As for `CCC(=O)OCC(CCn1cnc2c(O)nc(N)nc21)COC(=O)CC`, the solubility in data set [7] was 1.2 mg/mL (≈ 3.28 mM).
As to `Nc1ncc2ncn(CCC(CO)COP(=O)(O)O)c2n1` (stereo unspecified), the Concentration was found to be 17 µM in the data set on Mus musculus [1]; 5.2 µM in the data set on Mus musculus [10]; 8 µM with Mus musculus [9]; 4 µM in the data set on Mus musculus [3]; 1 µM in the data set on Mus musculus [4]; 8.7 µM in the data set on Mus musculus [5].
On to `CCCC(=O)OCC(CO)CCn1cnc2cnc(N)nc21` (stereo unspecified), for which the Concentration in the data set on Mus musculus [1] was 28 µM; in the data set on Mus musculus [2], 2 µM; in the data set on Mus musculus [3] it was 57 µM; in the data set with Mus musculus [4], below 1 µM; in the data set with Mus musculus [5], 64 µM; with Mus musculus [6], 7 µM.
